This sample holds only a part of the variants without activity.

B1: tRNA (parent)
chain: GUUCCGUUGGCGUAAUGGUAACGCGUCUCCCUCCUAAGGAGAAGACUGCGGGUUCGAGUCCCGUACGGAACG

Variants of B1 are the subject of the series. The experiment in a line: yeast fitness relative to wild type (ratio to wild type); higher = fitter; tRNA-Arg(CCU), competitive growth, 37 C, YPD. The gist of the method: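 The tRNA-Arg(CCU) gene variants were made by chemical synthesis with a 3% per-site mutation rate at 69 sites and inserted at the native genomic locus of Saccharomyces cerevisiae. After pooling, the strains were competed in YPD at 37°C for 24 hours in six parallel replicates. Gene amplicons from the start population and each end population were read by 100-nucleotide paired-end sequencing, and Darwinian fitness relative to wild type was taken from genotype frequency changes. Genotypes needed ≥ 100 starting reads, and estimates < 0.5 were set to 0.5.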
Regarding C11U C31G A57U G67U, the yeast fitness was not above 0.5.

In the case of C11U G25C C34A, the yeast fitness was determined as 0.557.

As to C11U G12A A15C C31A G51A, the yeast fitness is not above 0.5.

As for C11U C61U A70G, the yeast fitness stood at 0.77.

For C11U G12A C61U, the yeast fitness came out at 0.511.

In the case of C11U G44A G63A, the yeast fitness was 0.74.

As for C11U U19G C27U U47C A70U, the yeast fitness was not above 0.5.

C11U C27U C29A C33G C66A: the yeast fitness is not above 0.5.

As to C11U C29A U54A A70C, the yeast fitness is not above 0.5.

C11U C31U U47C: the yeast fitness came out at 0.78.

For the variant C11U C29G C31U C34G A70C, the yeast fitness was determined as 0.534.

Consider C11U G38A A40U G52C G68C A69G, for which the yeast fitness is not above 0.5.

Take C11U G48A U54C: the yeast fitness came out at 0.677.

Consider C11U G17C A21U, for which the yeast fitness is 0.541.

In the case of C11U G41C G68A A69C, the yeast fitness is not above 0.5.

With C11U U26G U28C G56A, the yeast fitness is not above 0.5.

C11U U16C C33A U53C: the yeast fitness is not above 0.5.

For the variant C11U C55G C66U, the yeast fitness was not above 0.5.

With C11U C33G U54A U64A, the yeast fitness was not above 0.5.

Turning to C11U C49U A65C, the yeast fitness worked out at 0.727.

As for C11U C29U G67A A70U, the yeast fitness is 0.578.

Turning to C11U C31U A42G C62U A69C, the yeast fitness is not above 0.5.

In the case of C11U C46U G52C U59C C66U, the yeast fitness is not above 0.5.

On to C11U G25A A70C, for which the yeast fitness was 0.892.

Regarding C11U G51A C61G, the yeast fitness was not above 0.5.

Consider C11U C29U G50A C66A, for which the yeast fitness was not above 0.5.

In the case of C11U C46U C49U G67C, the yeast fitness is not above 0.5.

In the case of C11U G12A G44C C46U U59A, the yeast fitness was not above 0.5.

C11U G67C: the yeast fitness amounted to 0.792.

For C11U G56C C62U G68U, the yeast fitness is not above 0.5.

For the variant C11U G12A C66U, the yeast fitness came to 0.587.

For the variant C11U U19A C61U G68A, the yeast fitness was not above 0.5.

Regarding C11U G17U A40U A42U C49G G51A C66A G68C, the yeast fitness was not above 0.5.

For C11U C34G A40C A43G G51C, the yeast fitness was not above 0.5.

For C11U C29G C55G A57G, the yeast fitness is not above 0.5.

Regarding C11U C61U G68A, the yeast fitness is 0.615.

In the case of C11U C46U G56C A69U, the yeast fitness is not above 0.5.

Take C11U U19G C33U A40G G67A: the yeast fitness was not above 0.5.

C11U C24U C34U C61U: the yeast fitness was not above 0.5.

On to C11U C30U A43G, for which the yeast fitness is not above 0.5.

In the case of C11U C29A A57U C62U, the yeast fitness was not above 0.5.

As to C11U G44A U53G, the yeast fitness came to 0.529.

Turning to C11U G41A A65U, the yeast fitness was 0.515.

Regarding C11U C34A A57G, the yeast fitness is 0.548.

Regarding C11U U19C, the yeast fitness was found to be 0.941.

As to C11U C29A U35C, the yeast fitness was not above 0.5.

As for C11U C29G C31U, the yeast fitness was 0.531.

Regarding C11U G23A C60G C62A, the yeast fitness is not above 0.5.

Regarding C11U C31G C34G A43U A69C, the yeast fitness was not above 0.5.

C11U C30G G56C: the yeast fitness was not above 0.5.

For C11U C27U C31A A42G C49G G51A, the yeast fitness was not above 0.5.

In the case of C11U C27U U35C, the yeast fitness was found to be 0.635.

For the variant C11U C30G A40U A45U C55G, the yeast fitness was determined as 0.604.

As for C11U U13G C29U C34G C46G G58A, the yeast fitness is not above 0.5.

On to C11U C30U C46A, for which the yeast fitness turned out to be 0.821.

C11U C49U G56C C62U: the yeast fitness was not above 0.5.

In the case of C11U U28A U54C, the yeast fitness is not above 0.5.

Take C11U C31U U59A: the yeast fitness is not above 0.5.

As to C11U C34A G41C A42G, the yeast fitness was not above 0.5.

Turning to C11U U28A C29U, the yeast fitness worked out at 0.93.

Turning to C11U G51A G58A A70C, the yeast fitness is not above 0.5.

With C11U C60G C62U G68C, the yeast fitness was determined as 0.505.

Turning to C11U C49G A57C G67U, the yeast fitness is not above 0.5.

On to C11U G63C, for which the yeast fitness was determined as 0.725.

As for C11U U19C G23A G25A A43U C55U, the yeast fitness is not above 0.5.

Take C11U G48A C49A U54A: the yeast fitness was not above 0.5.

C11U G50A G63A: the yeast fitness turned out to be 0.606.

For the variant C11U U13C, the yeast fitness was 0.954.

Consider C11U U13A, for which the yeast fitness amounted to 0.832.

Consider C11U G51A G63C A69U, for which the yeast fitness was not above 0.5.

Consider C11U C27U A45C A57C, for which the yeast fitness was not above 0.5.

Regarding C11U U19G U35G, the yeast fitness is not above 0.5.

Regarding C11U G58A A65G, the yeast fitness amounted to 0.777.

As to C11U U26G U28C C49A G58C C62U, the yeast fitness stood at 0.527.

As to C11U C66U, the yeast fitness was determined as 0.931.

Take C11U C31G A37U G51C G58A: the yeast fitness is not above 0.5.

Regarding C11U C34U, the yeast fitness worked out at 0.714.

Consider C11U G17C A37G G56C C61A A65G C66G, for which the yeast fitness was not above 0.5.

Turning to C11U U26A C31G A37U, the yeast fitness was not above 0.5.

With C11U G48A C62A, the yeast fitness amounted to 0.762.

For the variant C11U G48A C55A G58C, the yeast fitness was not above 0.5.

As for C11U C31G C49G, the yeast fitness was 0.696.

On to C11U U13C A14G C24A A43C G50C C60G, for which the yeast fitness was not above 0.5.

Regarding C11U G48A, the yeast fitness was 0.972.

In the case of C11U U13C C27G A69C, the yeast fitness was not above 0.5.

C11U U26G G56A: the yeast fitness was not above 0.5.

For C11U U16A C60G C62G, the yeast fitness is not above 0.5.

As to C11U C33G C61U, the yeast fitness was not above 0.5.

With C11U C34A A36C, the yeast fitness was not above 0.5.

In the case of C11U C29A, the yeast fitness stood at 0.824.

Consider C11U U16A C29A A45U, for which the yeast fitness was 0.605.

As for C11U G41A A42G A70U, the yeast fitness is not above 0.5.

Regarding C11U G38A, the yeast fitness is 1.02.

In the case of C11U G63C C66U, the yeast fitness is not above 0.5.

Take C11U C29A A57G: the yeast fitness is not above 0.5.

Regarding C11U U16C C24U A42C G56C A65C, the yeast fitness is not above 0.5.

With C11U U13A U32C C49U, the yeast fitness is not above 0.5.

Consider C11U G17C, for which the yeast fitness amounted to 0.768.

As for C11U U13C C30U, the yeast fitness stood at 0.769.

With C11U U13G U19A C22G G25A, the yeast fitness came out at 0.604.

C11U G58A: the yeast fitness amounted to 1.01.

In the case of C11U G38C C55G G67A, the yeast fitness is not above 0.5.

With C11U C31U G41A, the yeast fitness is 0.714.

Turning to C11U C61A G67A, the yeast fitness came to 0.53.

With C11U G51A A65U, the yeast fitness was not above 0.5.

C11U C31G A45C: the yeast fitness is not above 0.5.

Regarding C11U C27U C31U A37G A42U G48C C49U, the yeast fitness turned out to be 0.54.

As for C11U C31G C46A U54C C61G, the yeast fitness was not above 0.5.

Regarding C11U C29G A37C A42U A57G, the yeast fitness is not above 0.5.

For C11U G56C C62U, the yeast fitness amounted to 0.575.

On to C11U G48A G67C, for which the yeast fitness amounted to 0.731.

For C11U C49U C61A, the yeast fitness worked out at 0.555.

C11U G23C: the yeast fitness turned out to be 0.757.

As for C11U U19G C27U G48A C66U, the yeast fitness is not above 0.5.

On to C11U C27G C62U A65U, for which the yeast fitness is not above 0.5.

In the case of C11U C27A G52A, the yeast fitness is not above 0.5.

For the variant C11U G18C G23C A57C, the yeast fitness is not above 0.5.

As to C11U C61A C62U G63C A70U, the yeast fitness is not above 0.5.

On to C11U C27A G51C G56C, for which the yeast fitness is not above 0.5.

Turning to C11U G25A C29A A42C A45G, the yeast fitness is not above 0.5.

C11U G44A C61A: the yeast fitness turned out to be 0.823.

Take C11U U13C C29U A37C G39A C46A: the yeast fitness is not above 0.5.

Take C11U U19A C29U C30G: the yeast fitness is not above 0.5.

Turning to C11U G48A G51A, the yeast fitness was 0.724.

For the variant C11U G48A G51C, the yeast fitness is 0.832.

For the variant C11U C30U A65U C66G, the yeast fitness stood at 0.585.

As to C11U C29U G38A G48C C62G, the yeast fitness was not above 0.5.

For C11U C31G C46G, the yeast fitness was 0.673.

For the variant C11U C31G C46A, the yeast fitness worked out at 0.629.

With C11U C27A C46A A70U, the yeast fitness was not above 0.5.

Turning to C11U U19A U64C, the yeast fitness worked out at 0.664.

For the variant C11U U19A C30G G68A, the yeast fitness was not above 0.5.

Regarding C11U G17A C49U, the yeast fitness worked out at 0.596.

For C11U C31G C33U A37C A65U, the yeast fitness is not above 0.5.

In the case of C11U C31U G51C, the yeast fitness is not above 0.5.

C11U G38A C60U G67C: the yeast fitness is not above 0.5.

For the variant C11U C55G A70C, the yeast fitness stood at 0.541.

In the case of C11U U13A C27G C46A C49G, the yeast fitness was not above 0.5.

Regarding C11U C24U G44C C49A A69C, the yeast fitness is not above 0.5.

Regarding C11U G44C G67A, the yeast fitness is 0.638.

In the case of C11U G58A G63A, the yeast fitness turned out to be 0.74.

For the variant C11U C31G C55U C61U A65G, the yeast fitness was not above 0.5.

As to C11U G18A A40U, the yeast fitness was not above 0.5.

C11U C33U A69U: the yeast fitness turned out to be 0.605.

For the variant C11U G25A A57C C60U G67C, the yeast fitness is not above 0.5.

Take C11U C24U C34G U64A: the yeast fitness was not above 0.5.

For the variant C11U G56A A65C, the yeast fitness turned out to be 0.732.

For the variant C11U C46U, the yeast fitness turned out to be 1.

For the variant C11U C46A, the yeast fitness was found to be 1.03.

Take C11U C29G C31U A57U: the yeast fitness is not above 0.5.

In the case of C11U U16A A36C A43G C62G A65U, the yeast fitness is not above 0.5.

Consider C11U C30U G41C, for which the yeast fitness was not above 0.5.

Consider C11U G44C G58A, for which the yeast fitness was determined as 0.712.

C11U U13G A21G U26C C27G G48C G67A: the yeast fitness is not above 0.5.

Turning to C11U U13C A42U C55A G56A, the yeast fitness came to 0.762.

Take C11U C30U: the yeast fitness was determined as 0.748.

Regarding C11U C30A U47A C62A, the yeast fitness was 0.591.

Regarding C11U U26A C34G, the yeast fitness turned out to be 0.607.

As for C11U C29U A45C C60G A65C, the yeast fitness is not above 0.5.

As to C11U C34U A43G, the yeast fitness is not above 0.5.

With C11U G44C C62A, the yeast fitness is not above 0.5.

Turning to C11U C27G, the yeast fitness came to 0.703.

Regarding C11U C27U, the yeast fitness was 0.906.

Consider C11U G39C C66U, for which the yeast fitness stood at 0.558.

In the case of C11U C29A C31G, the yeast fitness was not above 0.5.

Take C11U C33G C60A: the yeast fitness is not above 0.5.

As for C11U C31A A42G, the yeast fitness was found to be 0.525.

Values taken from the RNAGym collection of RNA variant scans (doi:10.1126/science.aae0568).
